The values that follow come from ChEMBL document CHEMBL1137372, “Structural investigation of the 7-chloro-3-hydroxy-1H-quinazoline-2,4-dione scaffold to obtain AMPA and kainate receptor selective antagonists. Synthesis, pharmacological, and molecular modeling studies” (J Med Chem, 2006).

A value given as a limit tells only on which side of the number the result lay.

For orientation: Ki means a dissociation constant, usually derived from enzyme kinetics or from competition with a known ligand. Read a low Ki as a stronger hold on the target. In general, IC50 refers to the concentration needed to halve the response being measured. A word on the inhibition: it is the percentage by which the read-out fell short of the control. A high value points to a response far below the control.

Experiment [1] deals with Glutamate receptor ionotropic, AMPA (Rattus norvegicus, UniProt P19490+P19491+P19492+P19493). Kind of experiment: Displacement of [3H]AMPA from AMPA receptor in rat cortical synaptic membrane. The experiment is classed as cell membranes.
In the next experiment the target is Glutamate NMDA receptor. Kind of experiment: Displacement of [3H]glycine from Gly/NMDA receptor in rat cortical synaptic membrane. The experiment is classed as cell membranes.
The nature of experiment [2]: Displacement of [3H]KA from high affinity KA receptor in rat cortical membrane. Type of experiment: cell membranes. In short, it runs like this:
(§1)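 High- and low-affinity [3H]kainate binding to rat cortical membranes. Compounds were made up as a 1 mM stock in 50% DMSO and diluted in buffer. IC50s came from three or four displacement curves using four to six concentrations in triplicate, fitted with ALLFIT. Ki values are mean ± SEM of three or four determinations in triplicate.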
On the technique in general: Displacement assays read how much labelled ligand stays bound in the presence of the test substance.

A short description of experiment [3]: Antagonist activity against NMDA receptor assessed as inhibition of NMDA-induced depolarization in mouse cortex. Type of experiment: functional, tissue-based. In short, it runs like this:
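Mouse cortical wedge preparation. Depolarization was evoked with 5 µM NMDA. The IC50 is the concentration giving 50% inhibition of the depolarization, as mean ± SEM of three separate determinations.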

Experiment [4] addresses Glutamate receptor ionotropic, AMPA (Mus musculus, UniProt P23818+P23819+Q9Z2W8+Q9Z2W9). Kind of experiment: Antagonist activity against AMPA receptor assessed as inhibition of SAMPA-induced depolarization of mouse cortex.
In experiment [5] the target is Glutamate NMDA receptor (Rattus norvegicus) (UniProt P35439+Q00959+Q00960+Q00961+Q62645+Q8VHN2+Q9R1M7). Briefly: Displacement of [3H]glycine from Gly/NMDA receptor in rat cortical synaptic membrane at 100 uM. The experiment is classed as cell membranes.
Experiment [6] can be described thus: Displacement of [3H]KA from low affinity KA receptor in rat cortical membrane. The experiment is classed as cell membranes. In short, it runs like this:
as §1

Experiment [7] addresses Glutamate receptor ionotropic, AMPA (Rattus norvegicus) (UniProt P19491+P19492+P19493+P19490). Kind of experiment: Displacement of [3H]AMPA from AMPA receptor in rat cortical synaptic membrane at 100 uM. The experiment is classed as cell membranes.
Experiment [8] is filed under the species Rattus norvegicus. Briefly: Displacement of [3H]KA from low affinity KA receptor in rat cortical membrane at 100 uM. The experiment is classed as cell membranes. The essentials:
(§2)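 Rat cortical membranes were used for the high-affinity and low-affinity [3H]kainate binding assays, following earlier published methods. Test compound was made as a 1 mM stock in 50% DMSO and diluted in buffer. The value is percent inhibition of specific binding at 100 µM.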

The species named for experiment [9] is Rattus norvegicus. Briefly: Displacement of [3H]KA from high affinity KA receptor in rat cortical membrane at 100 uM. Type of experiment: cell membranes. In short, it runs like this: as §2
The test system of experiment [10] is Mus musculus. Kind of experiment: Antinociceptive activity in mouse at 5 mg/kg, po measured as number of acetic acid-induced writhes by abdominal constriction assay. The experiment is classed as functional, Abdomen.
For experiment [11], the system named is Mus musculus. Kind of experiment: Antinociceptive activity in mouse at 1 mg/kg, po measured as number of acetic acid-induced writhes by abdominal constriction assay. The experiment is classed as functional, Abdomen.
The subject of experiment [12] is Mus musculus. Kind of experiment: Antinociceptive activity in mouse at 0.1 mg/kg, po measured as number of acetic acid-induced writhes by abdominal constriction assay. Type of experiment: functional, Abdomen.
For experiment [13], the system named is Mus musculus. Kind of experiment: Antinociceptive activity in mouse at 10 mg/kg, po measured as number of acetic acid-induced writhes by abdominal constriction assay. The experiment is classed as functional, Abdomen.
The subject of experiment [14] is Mus musculus. Kind of experiment: Activity against mouse motor coordination measured as number of falls from the rod in 30 sec by rotarod test at 20 mg/kg, po after 30 mins. The experiment is classed as functional. In short, it runs like this:
(§3)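 Mice on a 3-cm rod rotating at 16 rpm, up to five at once. Drug dispersed in 1% sodium CMC and given po in 10 mL kg^-1 30 min before testing. Falls from the rod in 30 s were counted before treatment and at 30, 45 and 60 min after. Each value is the mean of eight mice.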
A general note: In the rotarod test animals must keep their balance on a rotating rod.

Experiment [15] has as its system Mus musculus. Briefly: Activity against mouse motor coordination measured as number of falls from the rod in 30 sec by rotarod test at 20 mg/kg, po after 45 mins. Type of experiment: functional. In short, it runs like this:
as §3

Experiment [16] deals with Mus musculus. Briefly: Activity against mouse motor coordination measured as number of falls from the rod in 30 sec by rotarod test at 20 mg/kg, po after 60 mins. The experiment is classed as functional. In short, it runs like this:
as §3

The subject of experiment [17] is Mus musculus. Briefly: Activity against mouse motor coordination measured as number of falls from the rod in 30 sec by rotarod test at 50 mg/kg, po after 30 mins. Type of experiment: functional. In short, it runs like this: as §3
The test system of experiment [18] is Mus musculus. Briefly: Activity against mouse motor coordination measured as number of falls from the rod in 30 sec by rotarod test at 50 mg/kg, po after 45 mins. The experiment is classed as functional. In short, it runs like this: as §3
The test system of experiment [19] is Mus musculus. Kind of experiment: Activity against mouse motor coordination measured as number of falls from the rod in 30 sec by rotarod test at 50 mg/kg, po after 60 mins. The experiment is classed as functional. The essentials:
as §3

With `O=c1ccn(-c2cc3c(=O)n(O)c(=O)[nH]c3cc2Cl)cc1`, the Ki is 0.5 µM in experiment [1] and 25 µM on Glutamate NMDA receptor. The IC50 was 4.1 µM in [2], more than 80 µM in [3] and 3.5 µM in experiment [4].
In turn, `O=C(O)c1ccn(-c2cc3c(=O)n(O)c(=O)[nH]c3cc2Cl)c1` returned a Ki in experiment [1] of 1.3 µM. This molecule also came in with an IC50 in experiment [2] of 13 µM. In [5], this molecule yielded an inhibition of 44%.
In experiment [1], `N[C@@H](Cn1ccc(=O)n(Cc2ccccc2C(=O)O)c1=O)C(=O)O` displayed a Ki of 117 µM. For the same molecule, the IC50 in [2] came out at 46 µM; in experiment [6] it was 15 µM. The molecule also registered an inhibition in experiment [5] of 20%.
In turn, `O=C(O)CCC(=O)Nc1cc2c(=O)n(O)c(=O)[nH]c2cc1Cl` came in with a Ki in [1] of 8.4 µM. This molecule registered an IC50 in [2] of 5.4 µM. The same molecule yielded an inhibition in [5] of 8%.
For `O=C(O)c1ccc(C(=O)Nc2cc3c(=O)n(O)c(=O)[nH]c3cc2Cl)cc1`, the IC50 in [2] amounted to 12.9 µM. Also, the inhibition in experiment [7] was found to be 29%; in experiment [5], 40%; in the experiment filed under Rattus norvegicus [8], 0%.
For `O=C1OCCC1On1c(=O)[nH]c2cc(Cl)ccc2c1=O` (racemic), the inhibition in experiment [7] was determined as 26%; in experiment [5], 37%; in the experiment filed under Rattus norvegicus [9] it was 11%.
Consider `COC(=O)c1ccc(C(=O)Nc2cc3c(=O)n(O)c(=O)[nH]c3cc2Cl)cc1`, for which the inhibition amounted to 43% in experiment [7], 10% in experiment [5] and 28% in the experiment listed under Rattus norvegicus [9].
`O=c1[nH]c2cc(Cl)ccc2c(=O)n1O` gave a Ki on Glutamate NMDA receptor of 0.24 µM. The same molecule returned an IC50 in experiment [2] of 140 µM.
Consider `O=c1[nH]c2cc(Cl)c(-n3cnnc3)cc2c(=O)n1O`, for which the IC50 in [2] came to 7 µM; in experiment [3], 84 µM; in experiment [4], 4.6 µM. Also, the inhibition in experiment [5] was found to be 47%.
Regarding `CCOC(=O)COn1c(=O)[nH]c2cc(Cl)ccc2c1=O`, the inhibition turned out to be 9% in [7], 0% in experiment [5] and 5% in the experiment filed under Rattus norvegicus [9].
The molecule `O=C(Nc1cc2c(=O)n(O)c(=O)[nH]c2cc1Cl)c1ccccc1` returned a Ki in experiment [1] of 45 µM. In experiment [2], the IC50 amounted to 52 µM. In addition, the inhibition in experiment [5] is 33%.
With `COC(=O)c1cccc(C(=O)Nc2cc3c(=O)n(O)c(=O)[nH]c3cc2Cl)c1`, the inhibition stood at 35% in [7], 32% in experiment [5] and 20% in the experiment filed under Rattus norvegicus [9].
With `CN1CCc2c(-c3ccc(S(=O)(=O)N(C)C)cc3)cc3c(c2C1)NC(=O)/C3=N\OC(CCO)C(=O)O` (configuration not stated), the inhibition constant (Ki) is 0.043 µM in experiment [1] and more than 30 µM on Glutamate NMDA receptor. Further, the IC50 in experiment [2] amounted to 81 µM.
The like results for `O=c1[nH]c2cc(Cl)c(-n3cccc3)cc2c(=O)n1O` were, in that order, 16.6 µM, 1 µM and 8.2 µM.
`O=C(O)C(CCO)On1c(=O)[nH]c2cc(Cl)ccc2c1=O` (racemic): the inhibition in experiment [7] came out at 35%; in experiment [5], 40%; in the experiment listed under Rattus norvegicus [9], 10%.
With `O=Cc1ccn(-c2cc3c(=O)n(O)c(=O)[nH]c3cc2Cl)c1`, the Ki in [1] was determined as 4.2 µM; at Glutamate NMDA receptor, 22.7 µM. The 50% inhibitory concentration (IC50) in experiment [2] was found to be 6.2 µM.
On to `O=C1C=CCN1c1cc2c(=O)n(O)c(=O)[nH]c2cc1Cl`, for which the Ki stood at 6.2 µM in experiment [1] and 42 µM on Glutamate NMDA receptor. The same molecule yielded an IC50 in [2] of 10 µM.
Take `O=C(O)COn1c(=O)[nH]c2cc(Cl)ccc2c1=O`: the Ki is 99 µM in [1] and 90 µM on Glutamate NMDA receptor. The inhibition in the experiment listed under Rattus norvegicus [9] is 5%.
The like results for `O=C1CCC(=O)N1c1cc2c(=O)n(O)c(=O)[nH]c2cc1Cl` were, in that order, 36 µM, 88 µM and 44%.
For the molecule `O=C(NCc1ccccc1)Nc1cc2c(=O)n(O)c(=O)[nH]c2cc1Cl`, the inhibition in experiment [7] is 33%; in experiment [5], 27%; in the experiment listed under Rattus norvegicus [9], 32%.
In turn, `O=C(O)Cc1ccccc1Nc1c(Cl)cccc1Cl` [DICLOFENAC] displayed an Activity with Mus musculus [10] of 18.2.
With `O=C(O)c1ccccc1C(=O)Nc1cc2c(=O)n(O)c(=O)[nH]c2cc1Cl`, the Activity came out at 26.1 with Mus musculus [11]; 34.7 with Mus musculus [12]; 24.5 in the experiment on Mus musculus [13]; 3.3 in the experiment with Mus musculus [14]; 2.6 in the experiment on Mus musculus [15]; 1.7 in the experiment with Mus musculus [16]. Further, the Activity in the experiment on Mus musculus [17] is reported as 4.8; with Mus musculus [18], 3.7; with Mus musculus [19], 3.2. Further, the affinity in experiment [1], expressed as Ki, was 16.5 µM. Also, the IC50 is 0.62 µM in experiment [2] and 1.6 µM in experiment [6]. In experiment [5], this molecule returned an inhibition of 40%.
In [1], `O=C(O)c1cccc(C(=O)Nc2cc3c(=O)n(O)c(=O)[nH]c3cc2Cl)c1` had a Ki of 60 µM. Further, in experiment [2], the IC50 came to 100 µM. The inhibition in experiment [5] turned out to be 32%; in the experiment filed under Rattus norvegicus [8], 0%.
